According to PubChem BioAssay AID552 (SRMLSC, 2006):
The whole screen tested about 20,000 compounds, of which about 10 (0.05%) were called active. The sample as a whole holds a higher share of actives than the screen did. Values without a mark were called inactive. Rule as the data show it: active = inhibition above about 40%; inactive = the rest.

assay: antibacterial activity on E. coli BW25113 – strain BW25113 wild type, absorbance readout, primary screen (AID 552);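 also: bacteria exposed to compound for 20 hours at 37 °C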; details: E. coli BW25113 growth inhibition, OD600; at 10 µM; stronger effect = higher value
Summary of the method: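 Assay system: Bacterial strain in a whole-cell growth screen | Amount: Inoculum from a 1:1000 dilution of a 1.5 h subculture | Detection: Absorbance at 615 nm as a measure of bacterial growth | Timing: 20 h exposure, 37 °C | Buffer or medium: LB plus kanamycin 50 µg/mL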

Row | SMILES | inhibition [%]
1 | O=C(CSc1nc2ccccc2o1)N1CCN(c2ccccc2)CC1 | -25.4
2 | CC(=O)NC1CC2CCCC(C1)N2CC(=O)Nc1ccccc1 (configuration not stated) | 6.86
3 | CC(C)NS(=O)(=O)c1ccc(OCC(=O)Nc2ccc3c(c2)OCCO3)cc1 | -17.1
4 | COc1ccc(C(=O)Nc2cccnc2)cc1C(=O)Nc1cccnc1 | 1.96
5 | COc1ccccc1N1CCN(C(=O)c2cc(-c3ccc(Cl)c(Cl)c3)on2)CC1 | -2.37
6 | COc1ccc(CC(NC(C)=O)C(=O)NC2CCN(C(=O)Nc3ccc(C#N)cc3)CC2)cc1OC (configuration not stated) | -1.03
7 | COc1ccc(CSc2nc(N3CCOCC3)c3c(c2C#N)CC(C)(C)OC3)cc1 | -19.4
8 | O=C1CC(c2ccccc2)CC(O)=C1C=NCCN1CCOCC1 (configuration not stated) | 0.58
9 | COc1ccc(OC)c(S(=O)(=O)Nc2ccccc2F)c1 | -13.8
10 | CC1CCc2c(sc3c2C2=NS(=O)(=O)CCN2C=N3)C1 (configuration not stated) | 6
11 | Cc1ccc(-c2noc(-c3ccccc3C(=O)NCC3CCCO3)n2)cc1 (configuration not stated) | 8.67
12 | CC1Cn2c(nnc2-c2cccs2)S1 (configuration not stated) | -19.2
13 | Cc1cc(C)nc(SCc2nnc(SCC(=O)Nc3ncc(C)s3)n2Cc2ccco2)n1 | -3.82
14 | NC(=O)CSc1oc(-c2cccs2)nc1S(=O)(=O)c1ccccc1 | -19.6
15 | CCn1c(CNC(=O)c2ccc(OC)c(OC)c2)nnc1SCC(=O)Nc1ccccc1 | -11.8
16 | Cn1nnnc1SCC(=O)N1CCN(C(c2ccccc2)c2ccccc2)CC1 | 4.16
17 | O=C1C2(c3ccccc3)CN(CCCO)CC1(c1ccccc1)CN(CCCO)C2 | -16.6
18 | COC(=O)COc1ccc2oc(=O)cc(C)c2c1 | -18.5
19 | CCOC(=O)Cc1csc(NC(=O)CN(C)S(=O)(=O)c2ccc3c(c2)CCC(=O)N3)n1 | 3.09
20 | CCCCN(CC)CCCNC(=O)CS(=O)(=O)Cc1nc(-c2cccc(OC)c2)oc1C | 4.26
21 | O=C(c1cccnc1NCc1ccccc1)N1CCOCC1 | 4.48

Row | SMILES | inhibition [%]
22 | CCc1ccc(CCC(=O)Nc2ccc(S(N)(=O)=O)cc2)o1 | -21.2
23 | CCOC(=O)N1CCC(O)(c2cc(C)c(C)cc2C)CC1 | 2.31
24 | CCOC(=O)CSc1nnc(-c2ccncc2)o1 | -0.95
25 | COc1ccc(-c2cc3ccc(OCc4nn[nH]n4)cc3oc2=O)cc1 | -2.44
26 | Cc1cc(C)nc(N2C(=O)CC(Cc3ccccc3)C2=O)n1 (configuration not stated) | -9.77
27 | COCCOC(=O)C1=C(C)NC(=O)CC1c1cc2c(cc1Br)OCO2 (configuration not stated) | -1.9
28 | Nc1nc(SCCOc2ccccc2)n[nH]1 | 6.28
29 | CCC(Oc1ccccc1)C(=O)NCc1cccnc1 (configuration not stated) | -21.9
30 | CC(C)Cc1ccc(S(=O)(=O)N2CCN(C(=O)c3ccco3)CC2)cc1 | -19.7
31 | COC(=O)Nc1c(C)n(C)n(-c2ccccc2)c1=O | -2.62
32 | COc1ccc2c(CC(=O)Nc3nnc(C4CC4)s3)coc2c1 | -3.61
33 | O=C(OCc1ccccc1F)c1ccc2c(c1)OCCO2 | 6.06
34 | CCCCNC(=O)c1ccccc1NC(=O)c1ccccc1N(C)S(C)(=O)=O | -21
35 | CCS(=O)(=O)NCCc1ccc(OC)c(OC)c1 | -17.9
36 | O=C(OCC(O)C(O)COC(=O)c1ccccc1)c1ccccc1 (configuration not stated) | -18.9
37 | CS(=O)(=O)N(Cc1nc2sc3c(c2c(=O)[nH]1)CCCC3)C1CCCCC1 | 9.07
38 | COc1cc(C2C(C#N)=C(C)NC3=C2C(=O)CC(C)(C)C3)ccc1O (configuration not stated) | 5.23
39 | COC(=O)C(C)Sc1nc2c(c(=O)n(C)c(=O)n2C)n1Cc1cccc(C)c1 (configuration not stated) | 8.4
40 | Cc1cc(C)cc(N(C(C)C(=O)Nc2c(C)n(C)n(-c3ccccc3)c2=O)S(C)(=O)=O)c1 (configuration not stated) | -10.4
41 | O=C(CCN1C(=O)c2ccccc2C1=O)NCCN1CCOCC1 | 0.59
42 | Cc1ccc(NC2=NC(c3ccccc3)n3c(nc(C)cc3=O)N2)cc1 (configuration not stated) | -1.73
